For assay [1], the target named is Hepatocyte growth factor receptor (Homo sapiens, UniProt P08581). The assay is described as follows: Inhibition of wild type MET assessed as 33Pi incorporation after 60 mins by scintillation counting. A digest of the protocol:
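Wild-type MET phosphorylates poly(Ala,Glu,Lys,Tyr) in HEPES-NaOH pH 7.5 (70 mM) with 3 mM MgCl2, 3 mM MnCl2, orthovanadate, 1.2 mM DTT, PEG, 1 µM [γ-33P]-ATP, at 30 °C for 60 min. Stop with 2% H3PO4, wash, scintillation count. IC50 from residual activity at 10 singlicate concentrations.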

For assay [2], the target named is Vascular endothelial growth factor receptor 2 (Homo sapiens, UniProt P35968). Nature of the assay: Inhibition of recombinant VEGF-R2 assessed as 33Pi incorporation after 60 mins by scintillation counting. A digest of the protocol:
(§1)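 Tyrosine kinases assayed on poly(Glu,Tyr) in 70 mM HEPES-NaOH pH 7.5, 3 mM MgCl2, 3 mM MnCl2, orthovanadate, 1.2 mM DTT, PEG, 1 µM [γ-33P]-ATP; 30 °C for 60 min, then 2% H3PO4 stop, saline wash, 33Pi scintillation. IC50 derived from residual activity at 10 concentrations in singlicate.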

For assay [3], the system named is A2780. Nature of the assay: Antiproliferative activity against human A2780 cells after 24 hrs by MTT assay. The assay is classed as functional, cell-based. The following applies: Homo sapiens, A2780, 24 h; read-out: IC50. A digest of the protocol: (§2)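 Microplate MTT proliferation read-out, scored against untreated controls; each experiment run in triplicate.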
On the technique in general: Tetrazolium dyes change colour on reduction, which living cells bring about.

The target in assay [4] is Tyrosine-protein kinase receptor UFO (Homo sapiens, UniProt P30530). The assay is described as follows: Inhibition of recombinant AXL assessed as 33Pi incorporation after 60 mins by scintillation counting. The essentials: as §1
A further assay concerns the target Aurora kinase B (Homo sapiens, UniProt Q96GD4). Nature of the assay: Inhibition of recombinant Aurora-b assessed as 33Pi incorporation after 60 mins by scintillation counting. The essentials: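 Substrate tetra(LRRWSLG) with recombinant Aurora-B. Buffer is 70 mM HEPES-NaOH pH 7.5, 3 mM MgCl2, 3 mM MnCl2, orthovanadate, 1.2 mM DTT, PEG, with 1 µM [γ-33P]-ATP. After 60 min at 30 °C, 2% H3PO4 stop, NaCl washes, 33Pi counted. IC50 fitted from 10 singlicate concentrations.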

Assay [5] has as its target Serine/threonine-protein kinase N1 (Homo sapiens, UniProt Q16512). Nature of the assay: Inhibition of recombinant PRK1 assessed as 33Pi incorporation after 60 mins by scintillation counting. A digest of the protocol:
(§3)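 Kinase reaction uses RBER-CHKtide as substrate in HEPES-NaOH pH 7.5 (70 mM) with 3 mM each MgCl2 and MnCl2, orthovanadate, 1.2 mM DTT, PEG and 1 µM [γ-33P]-ATP. Run at 30 °C for 60 min, quenched in 2% H3PO4, saline-washed, scintillation-counted. Residual activity at 10 concentrations (singlicate) gives IC50.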

Assay [6] deals with Serine/threonine-protein kinase PLK1 (Homo sapiens, UniProt P53350). The assay is described as follows: Inhibition of recombinant PLK1 assessed as 33Pi incorporation after 60 mins by scintillation counting. The essentials:
as §3

The target of the next assay is Focal adhesion kinase 1 (Homo sapiens, UniProt Q05397). The assay is described as follows: Inhibition of recombinant FAK assessed as 33Pi incorporation after 60 mins by scintillation counting. The essentials: as §1
Assay [7] has as its target Serine/threonine-protein kinase pim-1 (Homo sapiens, UniProt P11309). The assay is described as follows: Inhibition of recombinant PIM1 assessed as 33Pi incorporation after 60 mins by scintillation counting. The essentials: (§4)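 Recombinant kinase with GSK3(14-27) substrate in 70 mM HEPES-NaOH pH 7.5, 3 mM MgCl2, 3 mM MnCl2, Na-orthovanadate, 1.2 mM DTT, PEG, 1 µM [γ-33P]-ATP. Incubated 30 °C, 60 min, stopped with 2% H3PO4, washed with 0.9% NaCl, 33Pi counted. IC50 from residual activity over 10 concentrations in singlicate.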

In assay [8] the target is Dual specificity mitogen-activated protein kinase kinase 1 (Homo sapiens, UniProt Q02750). Nature of the assay: Inhibition of wild type MEK1 assessed as 33Pi incorporation after 60 mins by scintillation counting. A digest of the protocol: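 ERK2-KR is the substrate for wild-type MEK1 in 70 mM HEPES-NaOH pH 7.5 containing 3 mM MgCl2, 3 mM MnCl2, orthovanadate, 1.2 mM DTT, PEG and 1 µM [γ-33P]-ATP. Reaction runs 60 min at 30 °C and is stopped with 2% H3PO4; incorporated 33Pi is counted after washing. IC50 comes from 10 concentrations tested once each.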

Another assay relates to K562. Nature of the assay: Antiproliferative activity against human K562 cells up to 365 uM after 24 hrs by MTT assay. The assay is classed as functional, cell-based.
In assay [9] the target is Serine/threonine-protein kinase Nek2 (Homo sapiens, UniProt P51955). Nature of the assay: Inhibition of recombinant NEK2 assessed as 33Pi incorporation after 60 mins by scintillation counting. A digest of the protocol:
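NEK2 reaction on RB-CTF substrate. Contains 70 mM HEPES-NaOH pH 7.5, 3 mM MgCl2/MnCl2, orthovanadate, 1.2 mM DTT, PEG and 1 µM [γ-33P]-ATP. Incubation is 30 °C, 60 min, followed by 2% H3PO4 stop, 0.9% NaCl washes and 33Pi scintillation counting. IC50 from 10 concentrations in singlicate.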

Assay [10] concerns A2780. The assay is described as follows: Antiproliferative activity against human cisplatin resistant A2780 cells after 24 hrs by MTT assay. In kind it is functional, cell-based. The settings on record: Homo sapiens, A2780, 24 h; read-out: IC50. A digest of the protocol: as §2
Assay [11] has as its target ALK tyrosine kinase receptor (Homo sapiens, UniProt Q9UM73). The assay is described as follows: Inhibition of recombinant ALK assessed as 33Pi incorporation after 60 mins by scintillation counting. A digest of the protocol: as §1
The target of assay [12] is Proto-oncogene tyrosine-protein kinase Src (Homo sapiens, UniProt P12931). Nature of the assay: Inhibition of recombinant SRC assessed as 33Pi incorporation after 60 mins by scintillation counting. The essentials: as §1
The target in assay [13] is RAC-alpha serine/threonine-protein kinase (Homo sapiens, UniProt P31749). The assay is described as follows: Inhibition of recombinant AKT1 assessed as 33Pi incorporation after 60 mins by scintillation counting. A digest of the protocol:
as §4

In another assay the test system is L5178Y. Nature of the assay: Antiproliferative activity against mouse L5178Y cells after 24 hrs by MTT assay. The assay is classed as functional, cell-based. The following applies: Mus musculus, L5178Y, 24 h; read-out: IC50. A digest of the protocol: as §2
Assay [14] deals with Insulin-like growth factor 1 receptor (Homo sapiens, UniProt P08069). Nature of the assay: Inhibition of recombinant IGF1-R assessed as 33Pi incorporation after 60 mins by scintillation counting. The essentials:
as §1

For assay [15], the target named is NUAK family SNF1-like kinase 1 (Homo sapiens, UniProt O60285). Nature of the assay: Inhibition of recombinant ARK5 assessed as 33Pi incorporation after 60 mins by scintillation counting. A digest of the protocol:
as §3

In assay [16] the target is Serine/threonine-protein kinase Nek6 (Homo sapiens, UniProt Q9HC98). Nature of the assay: Inhibition of recombinant NEK6 assessed as 33Pi incorporation after 60 mins by scintillation counting. A digest of the protocol: as §4
The test system of another assay is HUVEC. The assay is described as follows: Inhibition of VEGF-A induced HUVEC cell sprouting after 24 hrs by angiogenesis assay. The assay is classed as functional, cell-based. The settings on record: Homo sapiens. The essentials:
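HUVEC spheroids (500 cells, formed overnight in hanging drops) embedded in collagen gel. Compound plus VEGF-A (25 ng/mL final) added after 30 min; 37 °C for 24 h, then paraformaldehyde fixation. Mean cumulative sprout length of 10 random spheroids per point; seven concentrations, 10 µM to 10 nM, in singlicate for IC50.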

Sequence of Dual specificity mitogen-activated protein kinase kinase 1 (Q02750 whole entry): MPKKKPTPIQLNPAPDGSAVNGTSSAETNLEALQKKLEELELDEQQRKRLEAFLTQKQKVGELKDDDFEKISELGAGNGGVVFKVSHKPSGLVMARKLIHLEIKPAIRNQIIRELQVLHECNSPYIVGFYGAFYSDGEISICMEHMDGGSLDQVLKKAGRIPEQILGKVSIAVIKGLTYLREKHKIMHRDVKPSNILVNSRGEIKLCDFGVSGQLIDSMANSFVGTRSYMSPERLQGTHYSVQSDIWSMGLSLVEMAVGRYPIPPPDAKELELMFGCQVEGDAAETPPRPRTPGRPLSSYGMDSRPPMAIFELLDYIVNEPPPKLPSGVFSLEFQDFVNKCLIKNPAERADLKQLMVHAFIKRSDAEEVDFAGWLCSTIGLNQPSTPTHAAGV
Sequence of Hepatocyte growth factor receptor (P08581 whole entry): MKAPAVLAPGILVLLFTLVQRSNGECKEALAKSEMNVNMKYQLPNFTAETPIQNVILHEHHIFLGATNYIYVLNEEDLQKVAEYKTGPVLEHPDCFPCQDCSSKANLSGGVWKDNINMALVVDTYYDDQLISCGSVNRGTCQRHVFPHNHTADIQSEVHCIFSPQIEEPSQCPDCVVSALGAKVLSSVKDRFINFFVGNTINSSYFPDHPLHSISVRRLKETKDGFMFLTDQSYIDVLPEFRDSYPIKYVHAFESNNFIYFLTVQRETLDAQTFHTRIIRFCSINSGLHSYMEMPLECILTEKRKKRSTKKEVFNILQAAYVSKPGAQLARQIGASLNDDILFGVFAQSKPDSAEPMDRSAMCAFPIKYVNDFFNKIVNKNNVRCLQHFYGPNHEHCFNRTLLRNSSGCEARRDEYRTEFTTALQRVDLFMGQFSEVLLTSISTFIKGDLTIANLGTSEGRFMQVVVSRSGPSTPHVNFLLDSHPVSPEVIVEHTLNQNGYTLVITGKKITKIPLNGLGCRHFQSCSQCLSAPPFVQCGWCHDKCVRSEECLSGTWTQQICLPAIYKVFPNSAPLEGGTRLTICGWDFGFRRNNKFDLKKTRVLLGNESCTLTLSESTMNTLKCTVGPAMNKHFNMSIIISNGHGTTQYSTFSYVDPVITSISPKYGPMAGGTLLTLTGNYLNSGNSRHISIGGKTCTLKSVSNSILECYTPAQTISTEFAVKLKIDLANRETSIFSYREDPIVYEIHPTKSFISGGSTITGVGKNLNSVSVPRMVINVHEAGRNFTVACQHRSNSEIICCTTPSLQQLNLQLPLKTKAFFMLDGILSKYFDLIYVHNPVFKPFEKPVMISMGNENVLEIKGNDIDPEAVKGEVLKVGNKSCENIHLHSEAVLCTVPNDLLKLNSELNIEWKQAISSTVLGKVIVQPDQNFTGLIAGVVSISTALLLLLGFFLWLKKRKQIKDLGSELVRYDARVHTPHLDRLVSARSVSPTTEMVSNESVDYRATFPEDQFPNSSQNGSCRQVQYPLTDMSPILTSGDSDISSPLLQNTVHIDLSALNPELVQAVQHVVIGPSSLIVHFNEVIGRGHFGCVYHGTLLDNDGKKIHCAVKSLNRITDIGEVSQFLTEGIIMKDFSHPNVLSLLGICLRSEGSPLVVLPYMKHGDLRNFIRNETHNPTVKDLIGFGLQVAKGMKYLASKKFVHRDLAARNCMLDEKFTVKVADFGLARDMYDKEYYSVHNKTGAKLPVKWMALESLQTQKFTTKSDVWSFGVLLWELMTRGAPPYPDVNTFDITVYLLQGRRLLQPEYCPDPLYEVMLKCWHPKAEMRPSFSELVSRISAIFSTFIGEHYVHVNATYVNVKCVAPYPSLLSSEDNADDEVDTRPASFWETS
Sequence of Insulin-like growth factor 1 receptor (P08069 31-736 limits assumed): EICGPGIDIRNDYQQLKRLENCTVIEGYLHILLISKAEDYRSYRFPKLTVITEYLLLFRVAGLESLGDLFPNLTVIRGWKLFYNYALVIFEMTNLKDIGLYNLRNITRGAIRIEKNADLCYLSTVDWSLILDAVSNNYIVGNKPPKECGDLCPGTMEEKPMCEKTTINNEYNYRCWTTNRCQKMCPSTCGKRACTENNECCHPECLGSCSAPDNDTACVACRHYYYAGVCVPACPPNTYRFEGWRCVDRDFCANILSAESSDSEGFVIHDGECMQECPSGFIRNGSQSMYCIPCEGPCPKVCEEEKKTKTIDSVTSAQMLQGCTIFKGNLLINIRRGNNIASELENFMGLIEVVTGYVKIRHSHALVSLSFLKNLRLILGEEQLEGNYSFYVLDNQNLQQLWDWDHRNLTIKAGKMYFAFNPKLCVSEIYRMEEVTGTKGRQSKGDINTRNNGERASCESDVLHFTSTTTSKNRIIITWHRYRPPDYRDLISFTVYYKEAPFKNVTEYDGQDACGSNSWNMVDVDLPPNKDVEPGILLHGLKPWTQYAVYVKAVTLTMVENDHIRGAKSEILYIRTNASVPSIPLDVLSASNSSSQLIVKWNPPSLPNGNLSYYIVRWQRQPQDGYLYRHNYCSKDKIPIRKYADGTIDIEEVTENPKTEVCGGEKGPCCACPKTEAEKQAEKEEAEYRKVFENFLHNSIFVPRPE
Sequence of Insulin-like growth factor 1 receptor (P08069 741-1367 limits assumed): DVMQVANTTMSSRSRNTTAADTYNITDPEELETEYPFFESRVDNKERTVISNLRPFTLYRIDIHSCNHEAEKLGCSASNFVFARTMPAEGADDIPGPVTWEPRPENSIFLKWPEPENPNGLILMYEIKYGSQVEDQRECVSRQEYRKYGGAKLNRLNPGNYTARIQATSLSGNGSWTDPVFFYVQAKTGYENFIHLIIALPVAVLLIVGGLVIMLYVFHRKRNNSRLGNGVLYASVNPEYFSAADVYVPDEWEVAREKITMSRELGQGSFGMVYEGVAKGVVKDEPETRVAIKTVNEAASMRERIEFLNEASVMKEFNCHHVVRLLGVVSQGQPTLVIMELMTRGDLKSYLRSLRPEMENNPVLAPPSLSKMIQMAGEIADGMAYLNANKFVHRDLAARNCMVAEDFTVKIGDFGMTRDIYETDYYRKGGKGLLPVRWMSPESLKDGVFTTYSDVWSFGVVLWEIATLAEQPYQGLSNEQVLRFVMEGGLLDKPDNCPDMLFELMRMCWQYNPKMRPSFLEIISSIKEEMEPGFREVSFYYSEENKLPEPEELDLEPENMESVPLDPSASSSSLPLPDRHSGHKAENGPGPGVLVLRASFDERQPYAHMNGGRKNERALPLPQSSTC
Sequence of Aurora kinase B (Q96GD4 whole entry): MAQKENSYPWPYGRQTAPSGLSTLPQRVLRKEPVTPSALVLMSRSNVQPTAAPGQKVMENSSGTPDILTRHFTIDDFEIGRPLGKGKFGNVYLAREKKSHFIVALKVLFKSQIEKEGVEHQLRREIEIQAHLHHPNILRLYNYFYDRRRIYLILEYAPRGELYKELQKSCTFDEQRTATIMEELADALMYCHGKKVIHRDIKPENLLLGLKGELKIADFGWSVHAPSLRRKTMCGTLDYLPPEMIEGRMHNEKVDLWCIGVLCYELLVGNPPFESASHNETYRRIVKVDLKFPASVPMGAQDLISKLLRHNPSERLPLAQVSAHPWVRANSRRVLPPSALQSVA
Sequence of NUAK family SNF1-like kinase 1 (O60285 whole entry): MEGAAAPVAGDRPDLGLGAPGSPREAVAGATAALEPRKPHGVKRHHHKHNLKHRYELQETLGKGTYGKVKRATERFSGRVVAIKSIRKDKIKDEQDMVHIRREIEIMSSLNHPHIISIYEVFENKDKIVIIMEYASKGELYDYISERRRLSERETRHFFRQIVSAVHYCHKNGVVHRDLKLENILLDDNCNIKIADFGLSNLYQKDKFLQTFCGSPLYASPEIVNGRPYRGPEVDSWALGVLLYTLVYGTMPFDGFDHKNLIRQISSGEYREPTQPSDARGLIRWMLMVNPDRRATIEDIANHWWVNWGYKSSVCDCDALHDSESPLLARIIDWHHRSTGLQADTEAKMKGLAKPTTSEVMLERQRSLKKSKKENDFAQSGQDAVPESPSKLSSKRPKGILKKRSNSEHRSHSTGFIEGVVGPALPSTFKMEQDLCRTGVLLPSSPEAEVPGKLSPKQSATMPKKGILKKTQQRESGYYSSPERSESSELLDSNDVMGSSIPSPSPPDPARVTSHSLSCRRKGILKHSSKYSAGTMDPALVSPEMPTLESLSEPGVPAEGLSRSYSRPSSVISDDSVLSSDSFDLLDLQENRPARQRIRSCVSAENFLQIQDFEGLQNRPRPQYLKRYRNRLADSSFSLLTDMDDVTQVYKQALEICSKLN
Sequence of Serine/threonine-protein kinase Nek6 (Q9HC98 whole entry): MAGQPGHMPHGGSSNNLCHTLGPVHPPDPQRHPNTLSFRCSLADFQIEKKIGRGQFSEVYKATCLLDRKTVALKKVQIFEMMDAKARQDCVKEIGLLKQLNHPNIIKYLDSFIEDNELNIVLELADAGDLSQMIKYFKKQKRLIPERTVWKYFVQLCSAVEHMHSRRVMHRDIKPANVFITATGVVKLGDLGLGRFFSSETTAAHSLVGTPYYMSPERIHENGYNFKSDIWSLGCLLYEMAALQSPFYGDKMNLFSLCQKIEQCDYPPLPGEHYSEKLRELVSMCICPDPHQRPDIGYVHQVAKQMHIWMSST
Sequence of Proto-oncogene tyrosine-protein kinase Src (P12931 2-536 limits assumed): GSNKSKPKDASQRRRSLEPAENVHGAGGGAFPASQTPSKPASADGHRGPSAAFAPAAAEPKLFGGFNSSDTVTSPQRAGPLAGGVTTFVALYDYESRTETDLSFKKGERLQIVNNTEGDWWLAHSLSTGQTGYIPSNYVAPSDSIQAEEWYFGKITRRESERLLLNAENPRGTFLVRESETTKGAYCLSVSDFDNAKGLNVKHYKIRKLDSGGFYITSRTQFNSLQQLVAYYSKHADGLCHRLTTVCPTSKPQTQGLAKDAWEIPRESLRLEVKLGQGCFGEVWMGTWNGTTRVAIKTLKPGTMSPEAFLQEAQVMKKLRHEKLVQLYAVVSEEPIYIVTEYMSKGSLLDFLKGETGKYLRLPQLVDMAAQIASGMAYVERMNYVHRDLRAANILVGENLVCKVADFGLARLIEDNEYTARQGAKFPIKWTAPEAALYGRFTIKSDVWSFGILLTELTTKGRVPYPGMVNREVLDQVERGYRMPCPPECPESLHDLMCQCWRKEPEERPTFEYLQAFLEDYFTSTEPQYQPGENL

For `Cc1c(O)c(O)cc2oc3cc(O)cc(O)c3c(=O)c12` [ANOMALIN A], the IC50 was found to be 4.4 µM in assay [1]; 0.8 µM in [2]; 4.34 µM in the assay with A2780 [3]; 6.6 µM in assay [4]; 0.5 µM at Aurora kinase B; 45.3 µM in assay [5]. In addition, the IC50 in assay [6] was 8.8 µM; on Focal adhesion kinase 1, 15.2 µM; in [7], 0.3 µM; in assay [8] it was over 100 µM; with K562 it was “Not Active”; in [9] it was 83.9 µM. For the same molecule, the IC50 in the assay with A2780 [10] was 26 µM; in [11], 1.1 µM; in assay [12], 12.9 µM; in assay [13], over 100 µM; in the assay with L5178Y it was 0.4 µM; in assay [14], 8.6 µM. Further, the IC50 in assay [15] was 15.6 µM; in assay [16] it was 67.8 µM; in the assay on HUVEC, 1.8 µM.

As a reminder, the IC50 is the midpoint of a concentration-inhibition curve.

The values are drawn from ChEMBL document CHEMBL1811781, “Arthrinins A-D: novel diterpenoids and further constituents from the sponge derived fungus Arthrinium sp” (Bioorg Med Chem, 2011).
